Experimental findings from ChEMBL document CHEMBL1139495, “Retro hydrazino-azapeptoids as peptidomimetics of proteasome inhibitors” (J Med Chem, 2005) are described below.

The structures appear in SMILES notation. Where a SMILES comes first, the peptide text is derived from it. [ ]: non-standard residue; d: D form. Nle = CCCC[C@H](N)C(=O)O

Assay [1] concerns Proteasome. Put plainly: Inhibitory concentration against 20S proteasome chymotrypsin-like activity. Type of assay: subcellular.
Another assay concerns L1210. Put plainly: Inhibitory concentration of the compound was determined against L1210 cells. The format is functional, cell-based. The note with it: Mus musculus. The procedure, abridged:
(§1)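 MTT read-out on cultured cells (murine leukemia L1210, melanoma B16, normal melanocyte Mel-A), scoring growth inhibition as either a cytostatic or a cytotoxic effect.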

Another assay has as its system B16. Put plainly: Inhibitory concentration of the compound was determined against melanoma B16 cells. Type of assay: functional, cell-based. The note with it: Mus musculus. The procedure, abridged:
as §1

The subject of a further assay is Mel-A (Mus musculus). Put plainly: Inhibitory concentration of the compound was determined against melanocyte Mel-A cells.
Assay [2] addresses T1, Calpain-1 catalytic subunit (Homo sapiens, UniProt P07384).
T1 sequence (P07384 whole entry): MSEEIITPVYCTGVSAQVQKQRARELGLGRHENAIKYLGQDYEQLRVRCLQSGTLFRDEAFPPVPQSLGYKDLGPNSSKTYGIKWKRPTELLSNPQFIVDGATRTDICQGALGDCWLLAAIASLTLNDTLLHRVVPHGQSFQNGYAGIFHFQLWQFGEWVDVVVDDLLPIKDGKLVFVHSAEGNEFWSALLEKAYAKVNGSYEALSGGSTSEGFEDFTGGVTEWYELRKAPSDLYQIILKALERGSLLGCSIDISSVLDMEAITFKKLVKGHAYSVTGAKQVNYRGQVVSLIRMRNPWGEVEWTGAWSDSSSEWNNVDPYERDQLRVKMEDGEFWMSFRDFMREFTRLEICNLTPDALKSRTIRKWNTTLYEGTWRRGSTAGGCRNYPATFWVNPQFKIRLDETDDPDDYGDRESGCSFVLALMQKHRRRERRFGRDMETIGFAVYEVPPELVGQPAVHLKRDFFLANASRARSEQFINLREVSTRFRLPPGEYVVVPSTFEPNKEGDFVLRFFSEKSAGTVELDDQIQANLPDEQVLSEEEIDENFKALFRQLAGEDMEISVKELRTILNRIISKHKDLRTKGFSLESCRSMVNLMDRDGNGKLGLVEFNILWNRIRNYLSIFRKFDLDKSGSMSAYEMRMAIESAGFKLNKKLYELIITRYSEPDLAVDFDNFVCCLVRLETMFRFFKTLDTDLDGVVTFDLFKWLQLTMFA
The assay can be described thus: Inhibitory concentration against Calpain I activity.

A further assay has as its target Cathepsin B (Homo sapiens, UniProt P07858). The assay can be described thus: (§2) Inhibitory concentration against Cathepsin B activity. The format is functional.
Assay [3] relates to Proteasome. Put plainly: Inhibitory effect on 20S proteasome chymotrypsin-like activity. The format is subcellular.
A short description of assay [4]: Inhibitory concentration against peptidyl-glutamyl peptide hydrolase activity.
Assay [5] can be described thus: as §2.

With `CC(C)CN(CC(=O)N(Cc1ccccc1)NC(=O)OCc1ccccc1)/N=C/c1cccc(B(O)O)c1`, the IC50 – broadly, the midpoint of a concentration-inhibition curve – in the assay with Proteasome [1] is greater than 1000 µM; in the assay on L1210, 16.9 µM; in the assay with B16, 20.5 µM; in the assay with Mel-A (Mus musculus), 19.9 µM.

On to `CC(C)CN(CC(=O)N(Cc1cccnc1)NC(=O)OCc1ccccc1)/N=C/c1cccc(B(O)O)c1`, for which the 50% inhibitory concentration (IC50) in the assay with Proteasome [1] came to 350 µM; in the assay with L1210, 41.6 µM; in the assay on B16, 21.1 µM; in the assay with Mel-A (Mus musculus) it was 40.3 µM.

With `CC(C)CN(CC(=O)NN(Cc1ccccc1)c1cnccn1)/N=C/c1cccc(B(O)O)c1`, the 50% inhibitory concentration (IC50) was greater than 1000 µM with Proteasome [1], greater than 80 µM in the assay with L1210, greater than 80 µM in the assay on B16 and 33.7 µM with Mel-A (Mus musculus).

As to `CC(C)CN(NC(=O)OCc1ccccc1)C(=O)CN(Cc1ccccc1)/N=C/c1ccccc1B(O)O`, the concentration for half-maximal inhibition (IC50) in the assay with Proteasome [1] is greater than 1000 µM; with L1210, 27.9 µM; with B16, 65.5 µM; in the assay on Mel-A (Mus musculus), 45.1 µM.

Turning to `CC(C)CN(CC(=O)N(Cc1ccccc1)NC(=O)OCc1ccccc1)/N=C/c1ccccc1B(O)O`, the half-maximal inhibitory concentration (IC50) was greater than 1000 µM in the assay on Proteasome [1], 18.4 µM in the assay on L1210, 33.5 µM in the assay on B16 and 25.1 µM in the assay with Mel-A (Mus musculus).

As to `CC(C)CN(NC(=O)CN(Cc1ccccc1)/N=C/c1cccc(B(O)O)c1)c1cnccn1`, the half-inhibitory concentration (IC50) in the assay on Proteasome [1] is 500 µM; with L1210, greater than 80 µM; in the assay on B16, greater than 80 µM; with Mel-A (Mus musculus) it was 16.3 µM.

As for `CC(C)CN(CC(=O)N(CC(C)C)NC(=O)OCc1ccccc1)NC(=O)CBr`, the IC50 with Proteasome [1] was greater than 1000 µM; in the assay on L1210 it was 6.5 µM; in the assay with B16, 1.3 µM; in the assay with Mel-A (Mus musculus) it was 3.3 µM.

Regarding `CC(C)CN(CC(=O)NN(Cc1ccccc1)c1cnccn1)NC(=O)CBr`, the concentration for half-maximal inhibition (IC50) is greater than 1000 µM in the assay with Proteasome [1], 24.1 µM in the assay with L1210, 11.4 µM in the assay with B16 and 14.8 µM in the assay on Mel-A (Mus musculus).

With `CC(C)CN(NC(=O)OCc1ccccc1)C(=O)CN(Cc1ccccc1)NC(=O)CBr`, the IC50 in the assay on Proteasome [1] was greater than 1000 µM; in the assay on L1210, 1.3 µM; with B16 it was 1.4 µM; in the assay with Mel-A (Mus musculus), 1.8 µM.

As for `CC(C)CN(CC(=O)N(CC(C)C)NC(=O)OCc1ccccc1)NC(=O)CNNC(=O)CBr`, the IC50 in the assay with Proteasome [1] was greater than 1000 µM; with L1210, 7.6 µM; in the assay on B16, 2.5 µM; in the assay on Mel-A (Mus musculus), 2.3 µM.

For the molecule `CC(C)CN(NC(=O)OCc1ccccc1)C(=O)CN(Cc1ccccc1)NCc1cccc(Br)c1`, the IC50 with Proteasome [1] is greater than 1000 µM; in the assay on L1210, 30 µM; in the assay on B16, greater than 80 µM.

As for `CC(C)CN(NC(=O)OCc1ccccc1)C(=O)CN(Cc1ccccc1)/N=C/c1ccc(B(O)O)cc1`, the 50% inhibitory concentration (IC50) was greater than 1000 µM with Proteasome [1], 14.7 µM in the assay on L1210, 32.6 µM with B16 and 39.3 µM in the assay on Mel-A (Mus musculus).

For `CC(C)CN(CC(=O)N(CC(C)C)NC(=O)OCc1ccccc1)/N=C/c1cccc(B(O)O)c1`, the IC50 came to 91 µM in the assay on Proteasome [1], 21.2 µM with L1210 and 53.9 µM in the assay with B16.

`CC(C)CN(NC(=O)OCc1ccccc1)C(=O)CN(Cc1cccnc1)/N=C/c1cccc(B(O)O)c1`: the concentration for half-maximal inhibition (IC50) is greater than 1000 µM with Proteasome [1], 75 µM in the assay with L1210, 74.9 µM in the assay on B16 and 60.9 µM in the assay on Mel-A (Mus musculus).

`CC(C)CN(CC(=O)N(CC(C)C)NC(=O)OCc1ccccc1)/N=C/c1ccccc1B(O)O`: the IC50 in the assay on Proteasome [1] was 50 µM; in assay [2], greater than 1000 µM; in the assay on L1210 it was 16.2 µM; with B16 it was 26.3 µM; in the assay with Mel-A (Mus musculus), 17.3 µM; against Cathepsin B, greater than 1000 µM.

Regarding `CCCC[C@@H](C=O)NC(=O)[C@H](CC(C)C)NC(=O)[C@H](CC(C)C)NC(C)=O` (Ac-Leu-Leu-[Nle]-aldehyde), the IC50 in [2] was 1 µM; with Proteasome [3], 15 µM; with L1210, 3 µM; in the assay on B16, 14.5 µM; in assay [4], 45 µM; in assay [5] it was 12 µM.

On to `CC(C)CN(NC(=O)OCc1ccccc1)C(=O)CN(Cc1ccccc1)/N=C/c1cccc(B(O)O)c1`, for which the half-inhibitory concentration (IC50) is 53 µM in the assay on Proteasome [1]; greater than 1000 µM in [2]; 16.2 µM in the assay with L1210; 20.4 µM in the assay with B16; 18.4 µM in the assay on Mel-A (Mus musculus); greater than 1000 µM at Cathepsin B.

As to `CC(C)CN(NC(=O)CN(Cc1ccccc1)NC(=O)CBr)C(=O)OCc1ccccc1`, the half-maximal inhibitory concentration (IC50) in the assay with Proteasome [1] was greater than 1000 µM; with L1210, 0.6 µM; in the assay on B16, 0.7 µM.

For `CC(C)CN(CC(=O)N(CC(C)C)NCC(=O)OCc1ccccc1)NC(=O)CBr`, the IC50 with Proteasome [1] was greater than 1000 µM; in the assay on L1210, 5 µM; with B16, 2.2 µM; in the assay with Mel-A (Mus musculus) it was 4.5 µM.
